Laboratory results from ChEMBL document CHEMBL2057149 (J Med Chem, 2012).
Active and inactive are the calls of the source. No cut-off for these calls is given here.

Columns and labels:
[1] = target: Vascular endothelial growth factor A (Homo sapiens) (UniProt P15692); test: Binding affinity to VEGF by surface plasmon resonance assay
Aorta [2] = test: Antiangiogenic activity in Sprague-Dawley rat aorta assessed as inhibition of tube formation dosed daily at 10 uM measured up to 8 days by matrigel assay; format: functional
Summary of the method: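 Aortas from 6–10-week Sprague–Dawley rats were cut into 1 mm rings, bisected and embedded in Matrigel. Cultured in EBM-2 with 2% FCS and supplements except heparin, without exogenous growth factors. Compound was usually given at two concentrations within 1–50 μM from 10 mM PBS stocks, replenished every 48 h. Microvessels were scored 0–5 up to 8 days by two independent investigators.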

HMVEC [3] = test: Antiangiogenic activity in VEGF-stimulated HMVEC cells after 72 hrs by CellTiter assay; format: functional, cell-based; details: Homo sapiens
Plasma [4] = test: Anticoagulant activity in pooled human plasma assessed as activated partial thromboplastin time at 0.1 mg/ml; format: ADME, cell-free
Summary of the method: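 APTT of pooled normal human plasma measured with compound at 0–100 μg/mL in PBS on a ball coagulameter, using unfractionated heparin as the reference. Normal range 26–36 s; coefficient of variation 2% at 36 s and 5–7% at 90 s or above. Values are the mean of two determinations.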

HMVEC [5] = test: Antiangiogenic activity in FGF2-stimulated HMVEC cells after 72 hrs by CellTiter assay; format: functional, cell-based; details: Homo sapiens
[6] = target: Fibroblast growth factor 2 (Homo sapiens, UniProt P09038); test: Binding affinity to FGF-2 by surface plasmon resonance assay
Sequence of Fibroblast growth factor 2 (P09038 143-288 limits assumed): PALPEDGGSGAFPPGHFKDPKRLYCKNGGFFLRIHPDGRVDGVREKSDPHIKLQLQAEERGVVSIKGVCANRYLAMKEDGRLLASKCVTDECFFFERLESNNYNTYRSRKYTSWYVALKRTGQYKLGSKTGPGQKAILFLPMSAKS
Summary of the method: (§1)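 Solution-affinity SPR on heparin-coated CM4 chips. FGF-1 measured in HBS-EP (10 mM HEPES pH 7.4, 150 mM NaCl, 3.0 mM EDTA, 0.005% polysorbate 20); FGF-2 measured in HBS-EP with 300 mM NaCl. Kd is the average of at least duplicate measurements ± SD.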

Heparanase = target: T1, Heparanase (Homo sapiens, UniProt Q9Y251); test: Inhibition of human recombinant heparanase after 2 to 24 hrs by WST1 dye based fondaparinux assay
T1 sequence (Q9Y251 whole entry): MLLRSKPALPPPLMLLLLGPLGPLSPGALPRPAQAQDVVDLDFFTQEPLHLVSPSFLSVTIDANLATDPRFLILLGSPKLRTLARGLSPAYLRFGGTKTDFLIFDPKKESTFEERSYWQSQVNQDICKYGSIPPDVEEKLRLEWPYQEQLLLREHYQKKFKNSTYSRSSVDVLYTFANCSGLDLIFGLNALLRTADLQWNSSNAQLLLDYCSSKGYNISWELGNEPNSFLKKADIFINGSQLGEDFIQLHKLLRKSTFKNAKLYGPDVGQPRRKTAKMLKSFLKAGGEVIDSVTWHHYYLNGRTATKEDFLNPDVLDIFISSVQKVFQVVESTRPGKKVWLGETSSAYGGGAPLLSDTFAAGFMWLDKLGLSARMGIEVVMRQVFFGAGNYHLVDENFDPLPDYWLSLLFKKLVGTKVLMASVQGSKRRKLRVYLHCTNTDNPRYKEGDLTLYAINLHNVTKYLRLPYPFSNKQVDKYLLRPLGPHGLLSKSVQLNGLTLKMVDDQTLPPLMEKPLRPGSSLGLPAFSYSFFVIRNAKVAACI

Plasma [7] = test: Anticoagulant activity in pooled human plasma assessed as prolongation of the recalcification time at 0.1 mg/ml by Heptest assay; format: ADME, cell-free
Summary of the method: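 Heptest clotting time in pooled normal human plasma; normal range 13–20 s. Values are the mean of two determinations.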

HUVEC [8] = test: Antiangiogenic activity in FGF1-stimulated HUVEC cells after 72 hrs by CellTiter assay; format: functional, cell-based; details: Homo sapiens
HUVEC [9] = test: Antiangiogenic activity in VEGF-stimulated HUVEC cells after 72 hrs by CellTiter assay; format: functional, cell-based; details: Homo sapiens
HUVEC [10] = test: Antiangiogenic activity in FGF2-stimulated HUVEC cells after 72 hrs by CellTiter assay; format: functional, cell-based; details: Homo sapiens
[11] = target: Fibroblast growth factor 1 (Homo sapiens, UniProt P05230); test: Binding affinity to FGF-1 by surface plasmon resonance assay
Sequence of Fibroblast growth factor 1 (P05230 whole entry): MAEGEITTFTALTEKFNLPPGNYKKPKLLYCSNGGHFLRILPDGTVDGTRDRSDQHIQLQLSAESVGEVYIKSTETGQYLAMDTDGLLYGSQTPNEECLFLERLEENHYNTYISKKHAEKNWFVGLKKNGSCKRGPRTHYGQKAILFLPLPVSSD
Summary of the method: as §1

HMVEC [12] = test: Antiangiogenic activity in FGF1-stimulated HMVEC cells after 72 hrs by CellTiter assay; format: functional, cell-based; details: Homo sapiens
HUVEC [13] = test: Antiangiogenic activity in HUVEC cells assessed as inhibition of tube formation after 18 hrs by matrigel assay; format: functional, cell-based; details: Homo sapiens
Summary of the method: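 HUVECs at passage 4–5 (70–80% confluent) resuspended at 4 × 10⁵/mL in EGM2 with all supplements except heparin. Cells mixed with compound to final 10, 50 or 100 μM and plated in triplicate on growth-factor-reduced Matrigel for 18 h. Branching nodes joining three or more tubules counted by phase-contrast microscopy; percent inhibition versus untreated cells.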

Aorta [14] = test: Cytotoxicity against Sprague-Dawley rat aorta assessed as VEGF-induced microvessel formation measured 6 days post compound treatment grown on fresh medium containing VEGF; format: tissue-based; details: 144 h
Summary of the method: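 Viability check on rat aortic ring cultures: after compound exposure, compound/medium withdrawn on day 6 or 7 and replaced with complete medium containing VEGF (typically 10 ng/mL) for up to 7 further days. Renewed microvessel sprouting taken as evidence of viable tissue.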

Rattus norvegicus = test: Elimination half life in Sprague-Dawley rat at 10 mg/kg, sc using [3H]-labeled compound administered as three bolus doses at 96 hrs interval; format: ADME, organism-based; set-up: dose 10 mg/kg, route subcutaneous; details: in vivo
HUVEC [15] = test: Antiangiogenic activity in HUVEC cells assessed as inhibition of tube formation at 10 uM after 18 hrs by matrigel assay; format: functional; details: Homo sapiens
Summary of the method: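 HUVECs (passage 4 or 5, 70–80% confluent) suspended at 4 × 10⁵/mL in EGM2 with all supplements except heparin, mixed 1:1 with compound (final 10, 50 or 100 μM) in triplicate. Plated on growth factor-reduced Matrigel for 18 h. Branching nodes joining ≥3 tubules counted manually by phase-contrast microscopy. Reported as % inhibition versus untreated cells.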

Aorta [16] = test: Antiangiogenic activity in Sprague-Dawley rat aorta assessed as inhibition of tube formation measured up to 8 days by matrigel assay; format: functional, tissue-based; details: 192 h
Summary of the method: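 Aortas from 6–10-week Sprague–Dawley rats cut into 1 mm rings, bisected and embedded in Matrigel. Cultured in EBM-2 with 2% FCS, supplements but no heparin and no added growth factor. Compound usually given at two concentrations within 1–50 μM (10 mM PBS stock), medium renewed every 48 h. Microvessels scored 0–5 up to 8 days by two independent observers.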

Ki (Heparanase) [nM]	Kd [11] [nM]	SMILES	Kd [1] [nM]	inhibition (INH) (Aorta [2]) [%]	Activity (HMVEC [3])	APTT (Plasma [4]) [s]	Activity (HMVEC [5])	Kd [6] [nM]	Time (Plasma [7]) [s]	IC50 (HUVEC [8]) [nM]	IC50 (HUVEC [9]) [nM]	IC50 (HUVEC [10]) [nM]	Activity (HMVEC [12])	IC50 (HUVEC [13]) [nM]	Activity (Aorta [14])	beta t1/2 (Rattus norvegicus) [h]	inhibition at 10 µM (HUVEC [15]) [%]	IC50 (Aorta [16]) [nM]
3.7	9.7	CC(C)CCC[C@@H](C)[C@H]1CC[C@H]2[C@@H]3CC[C@H]4C[C@@H](OCc5cn([C@@H]6O[C@H](COS(=O)(=O)[O-])[C@@H](O[C@H]7O[C@H](COS(=O)(=O)[O-])[C@@H](O[C@H]8O[C@H](COS(=O)(=O)[O-])[C@@H](O[C@H]9O[C@H](COS(=O)(=O)[O-])[C@@H](OS(=O)(=O)[O-])[C@H](OS(=O)(=O)[O-])[C@H]9OS(=O)(=O)[O-])[C@H](OS(=O)(=O)[O-])[C@H]8OS(=O)(=O)[O-])[C@H](OS(=O)(=O)[O-])[C@H]7OS(=O)(=O)[O-])[C@H](OS(=O)(=O)[O-])[C@H]6OS(=O)(=O)[O-])nn5)CC[C@]4(C)[C@H]3CC[C@]12C.[Na+].[Na+].[Na+].[Na+].[Na+].[Na+].[Na+].[Na+].[Na+].[Na+].[Na+].[Na+].[Na+]	95	>80	Active	104	Active	390	45.5	2300	2200	640	Active	–	–	–	–	–
–	–	CC(C)CCC[C@@H](C)[C@H]1CC[C@H]2[C@@H]3CC[C@H]4C[C@@H](O[C@@H]5O[C@H](COS(=O)(=O)[O-])[C@@H](O[C@H]6O[C@H](COS(=O)(=O)[O-])[C@@H](O[C@H]7O[C@H](COS(=O)(=O)[O-])[C@@H](O[C@H]8O[C@H](COS(=O)(=O)[O-])[C@@H](OS(=O)(=O)[O-])[C@H](OS(=O)(=O)[O-])[C@H]8OS(=O)(=O)[O-])[C@H](OS(=O)(=O)[O-])[C@H]7OS(=O)(=O)[O-])[C@H](OS(=O)(=O)[O-])[C@H]6OS(=O)(=O)[O-])[C@H](OS(=O)(=O)[O-])[C@H]5OS(=O)(=O)[O-])CC[C@]4(C)[C@H]3CC[C@]12C.[Na+].[Na+].[Na+].[Na+].[Na+].[Na+].[Na+].[Na+].[Na+].[Na+].[Na+].[Na+].[Na+]	28.9	>80	Active	71.9	Active	390	28.6	–	–	–	Active	2000	Non-toxic	> 50	> 80	1100
6	0.44	CCCCCCCCCCCCCCCCCC(=O)NCCCO[C@H]1O[C@H](COS(=O)(=O)[O-])[C@@H](OS(=O)(=O)[O-])[C@H](OS(=O)(=O)[O-])[C@@H]1O[C@H]1O[C@H](COS(=O)(=O)[O-])[C@@H](OS(=O)(=O)[O-])[C@H](O[C@H]2O[C@H](COS(=O)(=O)[O-])[C@@H](OS(=O)(=O)[O-])[C@H](O[C@H]3O[C@H](COS(=O)(=O)[O-])[C@@H](OS(=O)(=O)[O-])[C@H](OS(=O)(=O)[O-])[C@@H]3OS(=O)(=O)[O-])[C@@H]2OS(=O)(=O)[O-])[C@@H]1OS(=O)(=O)[O-].[Na+].[Na+].[Na+].[Na+].[Na+].[Na+].[Na+].[Na+].[Na+].[Na+].[Na+].[Na+].[Na+]	40	–	Active	68.1	Active	108	24.5	1540	600	700	Active	–	–	–	> 80	–

SMILES	Ki (Heparanase) [nM]	Kd [11] [nM]	Kd [1] [nM]	inhibition (INH) (Aorta [2]) [%]	Activity (HMVEC [3])	APTT (Plasma [4]) [s]	Activity (HMVEC [5])	Kd [6] [nM]	Time (Plasma [7]) [s]	IC50 (HUVEC [8]) [nM]	IC50 (HUVEC [9]) [nM]	IC50 (HUVEC [10]) [nM]	Activity (HMVEC [12])	IC50 (HUVEC [13]) [nM]	Activity (Aorta [14])	beta t1/2 (Rattus norvegicus) [h]	inhibition at 10 µM (HUVEC [15]) [%]	IC50 (Aorta [16]) [nM]
CC(C)CCC[C@@H](C)[C@H]1CC[C@H]2[C@@H]3CC[C@H]4C[C@@H](O[C@H]5O[C@H](COS(=O)(=O)[O-])[C@@H](OS(=O)(=O)[O-])[C@H](OS(=O)(=O)[O-])[C@@H]5O[C@H]5O[C@H](COS(=O)(=O)[O-])[C@@H](OS(=O)(=O)[O-])[C@H](O[C@H]6O[C@H](COS(=O)(=O)[O-])[C@@H](OS(=O)(=O)[O-])[C@H](O[C@H]7O[C@H](COS(=O)(=O)[O-])[C@@H](OS(=O)(=O)[O-])[C@H](OS(=O)(=O)[O-])[C@@H]7OS(=O)(=O)[O-])[C@@H]6OS(=O)(=O)[O-])[C@@H]5OS(=O)(=O)[O-])CC[C@]4(C)[C@H]3CC[C@]12C.[Na+].[Na+].[Na+].[Na+].[Na+].[Na+].[Na+].[Na+].[Na+].[Na+].[Na+].[Na+].[Na+]	5.8	0.6	22	>80	Active	94	Active	160	28	1290	1200	800	Active	–	–	–	> 80	–
